From PubChem BioAssay
M5 PAM – human M5 muscarinic receptor positive allosteric modulators, primary screen, CHO-K1 cells, Fluo-8 calcium fluorescence. activation, % at 3 µM. AID 624038, 2012. CHO-K1 hM5, ACh EC20 PAM; 0% = ACh EC20, 100% = ACh EC100. actives 0.3% (n = 360,000). Muscarinic acetylcholine receptor M5 (Homo sapiens), P08912;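 active = activation above the run cutoff, the mean activation of all test compounds plus 3 SD, cut at about 18% in these data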
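System – CHO-K1 hM5 cells · Compound – 3 µM, single dose · Incubation – compound preincubation 140 s before EC20 acetylcholine addition · Technique – Fluo-8 calcium fluorescence · Measure – Max/basal fluorescence ratio as % of EC20–EC100 ACh window · Benchmarks – low control EC20 acetylcholine (0%), high control EC100 acetylcholine (100%) · Replication – singlicate, one well per test compound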
CHRM4 agonist – human M4 muscarinic receptor agonists, primary screen, CHO-K1 cells, Fluo-8 calcium fluorescence; actives 0.14% (n = 360,000); CHO-K1 hM4/Gqi5; vehicle 0%, full acetylcholine response 100%; activation, % at 3 µM;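 active = activation above the run mean over all test wells plus 3 SD, cut at about 32% in these data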;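 note: peak over basal fluorescence ratio per well then scaled between controls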
Target sequence (P08173 whole entry, looked up): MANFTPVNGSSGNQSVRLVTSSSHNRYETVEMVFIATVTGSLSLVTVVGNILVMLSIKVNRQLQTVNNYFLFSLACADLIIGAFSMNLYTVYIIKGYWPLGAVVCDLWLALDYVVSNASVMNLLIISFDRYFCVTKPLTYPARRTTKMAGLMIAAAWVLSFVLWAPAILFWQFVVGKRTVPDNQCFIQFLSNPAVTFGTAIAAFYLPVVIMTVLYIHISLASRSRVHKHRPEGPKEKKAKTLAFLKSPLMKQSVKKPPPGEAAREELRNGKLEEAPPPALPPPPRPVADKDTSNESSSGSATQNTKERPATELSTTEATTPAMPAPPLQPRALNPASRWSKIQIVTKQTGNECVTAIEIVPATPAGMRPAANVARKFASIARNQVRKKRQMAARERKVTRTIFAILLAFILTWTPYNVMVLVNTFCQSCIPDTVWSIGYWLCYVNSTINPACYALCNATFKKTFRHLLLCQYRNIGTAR
CHRM5 antagonist – human M5 muscarinic receptor antagonists, primary screen, CHO cells, Fluo-8 calcium fluorescence | Muscarinic acetylcholine receptor M5 (Homo sapiens), P08912 | CHO-hM5 cells, ACh EC80 | inhibition, % at 3 µM | actives 0.59% (n = 360,000) | AID 624040, 2012;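 active = inhibition above a per-plate cutoff, the mean of that plate's test compounds plus 3 SD, cut at about 27% in these data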
M4 PAM – human M4 muscarinic receptor positive allosteric modulators, primary screen, CHO-K1 cells, Fluo-8 calcium fluorescence; activation, % at 3 µM; actives 0.4% (n = 360,000); CHO-K1 hM4/Gqi5, ACh EC20; 0% = ACh EC20, 100% = maximal ACh; Muscarinic acetylcholine receptor M4 (Homo sapiens), P08173;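 active = activation above its plate's cutoff, the mean activation of sample wells plus 3 SD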
CHRM5 agonist – human M5 muscarinic receptor agonists, primary screen, CHO-K1 cells, Fluo-8 calcium fluorescence; Muscarinic acetylcholine receptor M5 (Homo sapiens), P08912; CHO-K1 hM5 cells; 0% DMSO wells, 100% maximal acetylcholine response; activation, % at 3 µM; actives 0.19% (n = 360,000);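 active = activation above the run's mean over test compounds plus 3 SD, cut at about 23% in these data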;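 note: signal is peak over basal fluorescence ratio across the kinetic read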
M4 antag – human M4 muscarinic receptor antagonists, primary screen, CHO cells, Fluo-8 calcium fluorescence. Muscarinic acetylcholine receptor M4 (Homo sapiens), P08173. CHO-hM4 cells, ACh EC80. inhibition, % at 3 µM. actives 0.73% (n = 360,000);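 active = inhibition above its plate's cutoff, the mean inhibition of sample wells plus 3 SD, cut at about 27% in these data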
Of the large screens only hits and unclear results are named; the others gave an inactive call. Only some compounds are listed: those with a hit (about 1.8% of all), similar ones and a draw of the others.

CCCCOc1cccc(C(=O)Nc2ccc(N3CCN(CC)CC3)cc2)c1	CHRM5 antagonist 39
CC1(C(=O)NS(=O)(=O)c2ccc(Cl)cc2)CCN1C(=O)Cc1cccs1 (stereo not given)	none
O=S(=O)(c1cccc(F)c1)N1CCN(Cc2cc3c(cc2Br)OCCO3)CC1	none
OC(CNCC1(N2CCCCC2)CCCCC1)COc1ccc(Cl)cc1Cl (stereo not given)	M5 PAM 26
Oc1ccc(/C=N/Nc2ccc(C(F)(F)F)cn2)cc1	none
CC(C)N(C(=O)CN1C(=O)NC(c2ccccc2)(c2ccccc2)C1=O)C(C)C	none
O=C(NCCSCc1ccccc1)c1ccc(C2SCC(=O)N2Cc2ccccc2)cc1 (stereo not given)	M4 antag 34
COc1cc(OC)c(NC(=O)c2c(-c3ccccc3)noc2C)cc1Cl	M5 PAM 18.4
CCN(CC(=O)Nc1c(F)cccc1F)C(=O)c1ccc(-n2cncn2)c([N+](=O)[O-])c1	M4 antag 34.6
Cc1cc(Br)c2nc(-c3ccccc3)c(Cc3cccc(Cl)c3)n2c1	none
CCc1ccc(S(=O)(=O)NCc2ccc(C(=O)NCCN(Cc3ccccc3)C(C)C)cc2)cc1	CHRM5 antagonist 29
COCCN1C(=O)N(c2cccc(C)c2)C(=O)C1CC(=O)Nc1ccc(OC)cc1 (stereo not given)	none
N#CC1=C(N)Oc2cc(O)ccc2C1c1ccc(Br)s1 (stereo not given)	CHRM5 agonist 29.4
CCN(CC)CCNC(C(=O)Nc1cccc(C(C)=O)c1)c1ccccc1 (stereo not given)	M4 antag 54
Cc1oc2c(c(=O)c1C)C(=O)CC(c1ccccc1)C2 (stereo not given)	CHRM5 antagonist 43
COc1cccc(-c2nc(C#N)c(N3CCN(C(=O)c4ccco4)CC3)o2)c1	M4 PAM 22
Cc1nc2c(=O)n(C)c(=O)n(C)c2nc1Cl	CHRM5 antagonist 28.2
COCCNCCOc1ccc(C)cc1[N+](=O)[O-]	none
O=c1[nH]c(C2CCN(S(=O)(=O)c3cccc([N+](=O)[O-])c3)CC2)nc2c1nnn2Cc1ccccc1	M4 antag 55
COc1ccccc1CC(=O)NNS(=O)(=O)c1ccccc1[N+](=O)[O-]	none
CC(=O)Nc1ccc(S(=O)(=O)Nc2nc(C)nc3sc(C)c(C)c23)cc1	M4 PAM 21
Cc1cccc(CNC(=O)c2sc(=O)n(Cc3ccc(S(C)(=O)=O)cc3)c2C)c1	none
CCN(C(=O)c1ccc(Cl)cc1[N+](=O)[O-])c1ccccc1C	none
COC(=O)c1ccc(OCCN2C3=NCCN3c3ccccc32)cc1	M4 antag 40
CC(NC(=O)C1CCC(C(C)(C)C)CC1)C(c1ccccc1)N1CCOCC1 (stereo not given)	none
COc1ccc(CNC(=O)c2cc(S(=O)(=O)N3CCCCC3)ccc2Cl)cc1OC	none
COCCNc1nc(N2CCCCC2)c2cnn(C)c2n1	M5 PAM 18.3
CCCN(C)C1CN(Cc2cn(CCCC(=O)OC)nn2)S(=O)(=O)C1 (stereo not given)	none
CCOC(=O)C1(CCCc2ccccc2)CCN(C2CCSCC2)CC1	CHRM5 antagonist 30
Cc1nn(CC2CC2)c(=O)n1-c1ccccc1	none
COc1ccc(NC(=O)COC(=O)c2ccc(OCc3c(C)noc3C)cc2)cc1OC	none
COc1cc2c(cc1[N+](=O)[O-])-c1ccc([N+](=O)[O-])cc1C2=NO	none
Cc1c(C(=O)N2CCC(C)(C(=O)NS(=O)(=O)C3CC3)C2)oc2ccccc12 (stereo not given)	M4 PAM 16.6
N#C/C(=N\Nc1ccccc1)C(N)=S	none
CCOC(=O)C(N=Nc1nn[nH]n1)C(C)=O (stereo not given)	none
CCn1cc(/C=C(\NC(=O)c2ccc(OC)c(OC)c2)C(=O)N2CCN(C)CC2)c2ccccc21	none
N#Cc1nc(-c2ccc(F)cc2)oc1N1CCN(C(=O)c2ccco2)CC1	none
CCn1c(=O)c(=O)[nH]c2cc(C(=O)NC3CC3)ccc21	none
O=C(Nc1cccc(Br)c1)C1CCCC1	M4 PAM 14
CC[C@H](C)Cc1cn([C@@H](CCCCNC(=O)OC(C)(C)C)C(=O)NCCCCCCCCCCC(=O)N2CCN(C(=O)OC(C)(C)C)CC2)nn1	M4 antag 28
CN(C)CCCN1c2ccccc2Sc2ccccc21	CHRM5 antagonist 90.3, M4 antag 51.5
COc1cc(/C=C2\SC(=Nc3ccccc3)N(CCc3c[nH]c4ccccc34)C2=O)ccc1OC(C)C(=O)O (stereo not given)	none
CCc1cccc(C)c1NC(=O)C1=C(C(=O)O)CCCC1	M4 antag 27.8
COC(=O)CSc1nnc([C@H](Cc2ccccc2)NC(=O)OC(C)(C)C)o1	none
COc1ccc(C2C3=C(Nc4ncnn42)c2ccccc2CCC3)cc1 (stereo not given)	none
CCCc1ccc(C(O)c2ncc(-c3ccc(OC)cc3)[nH]2)cc1 (stereo not given)	none
CC(C)NC(=O)c1cc(C2CCCCN2C(=O)OCCF)on1 (stereo not given)	none
CC(=O)C1=C(O)C(=O)N(c2cc(C(C)(C)C)on2)C1c1ccc(Br)cc1 (stereo not given)	M4 PAM 30.2
CN(C1CCCCC1)S(=O)(=O)c1ccc2c(c1)c(=O)c(C(=O)NCCCN1CCCC1)cn2C	M4 antag 27
Cn1c(=Nc2ccc(N3CCOCC3)cc2)ccc2ccccc21	CHRM5 antagonist 39.3
COc1cc(C(=O)Nc2cccc(NC(=O)c3ccccc3)c2)cc(OC)c1OC	CHRM5 antagonist 30
CCN(C(=O)CSc1nc2ccccc2c(=O)n1Cc1ccc(C)cc1)C1CCS(=O)(=O)C1 (stereo not given)	none
COc1ccc(NC(=O)/C(Cl)=C(/Cl)S(=O)Cc2ccccc2)cn1 (stereo not given)	CHRM5 antagonist 41.8, M4 antag 36.0
CC[C@H]1O[C@H](C)CC2=C1C(=O)OC(C)(C)O2	M4 PAM 23
CN(Cc1ccc2ccccc2c1)C(=O)c1ccc(C(F)(F)F)cc1	CHRM5 antagonist 27
